Experimental data: ChEMBL document CHEMBL1136138, “HIV protease inhibitors with picomolar potency against PI-Resistant HIV-1 by extension of the P3 substituent” (Bioorg Med Chem Lett, 2003)

Legend:
[1] = Half life period was determine after peroral administration at 10 mpk in Rhesus; type: ADME, organism-based; details: cercopithecidae, in vivo, po, 10 mg/kg
[2] = In vitro intrinsic clearance in human liver microsome; type: ADME; details: liver microsomes
[3] = Oral bioavailability in Rhesus monkey (dose 10 mg/kg p.o.); type: ADME, organism-based, Macaca mulatta; details: in vivo
[4] = Cmax was determine after peroral administration at 10 mpk in Rhesus; type: ADME, organism-based; design: dose 10 mpk, route oral; details: cercopithecidae, in vivo, po, 10 mg/kg
[5] = Oral bioavailability after peroral administration at 5 mpk in Dog; type: ADME, organism-based, Canis lupus familiaris; details: in vivo, 5 mg/kg
[6] = Area under curve was determine after peroral administration at 10 mpk in Rhesus; type: ADME; details: cercopithecidae, in vivo, po, 10 mg/kg
[7] = Cmax was determine after peroral administration at 5 mpk in dog; type: ADME, organism-based, Canis lupus familiaris; design: dose 5 mpk, route oral; details: in vivo, po, 5 mg/kg
[8] = Plasma clearance after peroral administration at 10 mpk in Rhesus; type: ADME, organism-based; details: cercopithecidae, po, 10 mg/kg, read-out: Clp
[9] = Half life period was determine after peroral administration at 5 mpk in dog; type: ADME, organism-based, Canis lupus familiaris; details: in vivo, po, 5 mg/kg
[10] = system: Canis familiaris; test: Plasma clearance after peroral administration at 5 mpk in dog; type: ADME, organism-based, Canis lupus familiaris; details: in vivo, po, 5 mg/kg
[11] = target: Cytochrome P450 2C9 (Homo sapiens, UniProt P11712); test: In vitro inhibition of human liver microsome Cytochrome P450 2C9; type: ADME, microsomes
Cytochrome P450 2C9, sequence (P11712 whole entry): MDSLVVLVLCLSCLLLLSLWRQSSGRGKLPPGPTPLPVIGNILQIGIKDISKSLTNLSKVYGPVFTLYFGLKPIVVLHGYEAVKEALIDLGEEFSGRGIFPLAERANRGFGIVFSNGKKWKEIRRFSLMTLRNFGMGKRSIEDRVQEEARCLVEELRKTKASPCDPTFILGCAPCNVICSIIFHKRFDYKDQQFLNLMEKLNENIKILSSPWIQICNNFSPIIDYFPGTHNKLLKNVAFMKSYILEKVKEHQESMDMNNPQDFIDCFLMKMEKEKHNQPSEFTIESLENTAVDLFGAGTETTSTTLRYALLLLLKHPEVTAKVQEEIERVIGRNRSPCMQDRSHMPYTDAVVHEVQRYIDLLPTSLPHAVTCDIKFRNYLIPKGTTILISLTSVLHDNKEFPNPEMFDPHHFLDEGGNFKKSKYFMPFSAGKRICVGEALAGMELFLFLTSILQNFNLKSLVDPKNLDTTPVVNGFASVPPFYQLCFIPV

[12] = target: Cytochrome P450 2D6 (Homo sapiens, UniProt P10635); test: In vitro inhibition of human liver microsome Cytochrome P450 2D6; type: ADME, microsomes
Cytochrome P450 2D6, sequence (P10635 whole entry): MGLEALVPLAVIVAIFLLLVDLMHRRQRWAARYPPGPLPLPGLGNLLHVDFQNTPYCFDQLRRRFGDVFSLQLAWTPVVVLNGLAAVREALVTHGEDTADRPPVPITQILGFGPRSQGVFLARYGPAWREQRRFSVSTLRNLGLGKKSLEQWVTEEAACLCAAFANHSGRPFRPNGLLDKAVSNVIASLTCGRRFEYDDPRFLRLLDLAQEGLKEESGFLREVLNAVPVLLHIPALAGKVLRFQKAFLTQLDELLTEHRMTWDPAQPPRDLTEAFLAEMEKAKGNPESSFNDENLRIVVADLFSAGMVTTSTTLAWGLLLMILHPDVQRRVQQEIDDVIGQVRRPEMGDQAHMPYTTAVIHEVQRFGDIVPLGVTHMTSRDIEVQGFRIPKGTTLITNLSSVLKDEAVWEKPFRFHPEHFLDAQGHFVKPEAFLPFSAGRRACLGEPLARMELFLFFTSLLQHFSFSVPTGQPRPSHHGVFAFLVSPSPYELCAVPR

[13] = target: Cytochrome P450 3A4 (Homo sapiens, UniProt P08684); test: In vitro inhibition of human liver microsome Cytochrome P450 3A4
Cytochrome P450 3A4, sequence (P08684 whole entry): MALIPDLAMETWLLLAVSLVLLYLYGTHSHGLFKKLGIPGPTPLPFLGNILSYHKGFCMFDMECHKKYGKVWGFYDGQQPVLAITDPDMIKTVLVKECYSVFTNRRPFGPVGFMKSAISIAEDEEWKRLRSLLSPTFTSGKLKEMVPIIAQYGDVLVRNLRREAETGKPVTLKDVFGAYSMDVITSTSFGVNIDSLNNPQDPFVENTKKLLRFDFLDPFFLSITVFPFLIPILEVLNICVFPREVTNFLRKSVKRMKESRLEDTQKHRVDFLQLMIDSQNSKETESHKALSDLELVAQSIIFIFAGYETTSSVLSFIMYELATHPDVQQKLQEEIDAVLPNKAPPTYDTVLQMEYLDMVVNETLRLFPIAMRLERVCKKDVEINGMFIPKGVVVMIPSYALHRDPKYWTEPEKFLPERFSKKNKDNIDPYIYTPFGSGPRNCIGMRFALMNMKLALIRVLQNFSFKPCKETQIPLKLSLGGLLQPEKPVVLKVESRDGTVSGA

[14] = system: MT4; test: Compound was tested for their ability to inhibit spread of PI-resistant HIV-1 (strain V-60C) viral infection in MT-4 human T-lymphoidcell; type: functional; details: read-out: CIC95
Outline: (§1)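 Spread of infection was measured in MT4 human T-lymphoid cells infected with viral constructs derived from the resistant clinical strains. The value is CIC95, the concentration that inhibits 95% of viral spread. "≤" and "≥" values are the lowest and highest concentrations tested.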

[15] = target: T1, Human immunodeficiency virus type 1 protease (Human immunodeficiency virus 1, UniProt Q72874); test: Inhibitory activity against HIV-1 Protease from PI-resistant HIV-1 (strain K-60C)
[16] = target: T1, Human immunodeficiency virus type 1 protease; test: Inhibitory activity against HIV-1 Protease from PI-resistant HIV-1 (strain Q-18C)
[17] = target: T1, Human immunodeficiency virus type 1 protease; test: Inhibitory activity against HIV-1 Protease from wild-type NL4-3 virus
[18] = system: Canis familiaris; test: (§2) Area under curve was determine after peroral administration at 5 mpk in dog; type: ADME, organism-based, Canis lupus familiaris; details: in vivo, po, 5 mg/kg
[19] = system: MT4; test: Compound was tested for their ability to inhibit spread of wild-type NL4-3 viral infection in MT-4 human T-lymphoidcell; type: functional; details: read-out: CIC95
Outline: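 Viral spread assay in MT4 human T-lymphoid cells infected with a viral construct derived from wild-type NL4-3. The read-out is CIC95, the concentration that blocks 95% of the spread of infection. Values marked ≤ or ≥ are the lowest or highest concentrations tested.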

[20] = target: T1, Human immunodeficiency virus type 1 protease; test: Inhibitory activity against HIV-1 Protease from PI-resistant HIV-1 (strain V-18C)
[21] = system: MT4; test: Compound was tested for their ability to inhibit spread of PI-resistant HIV-1 (strain K-60C) viral infection in MT-4 human T-lymphoidcell; type: functional; details: read-out: CIC95; outline: as §1
[22] = system: MT4; test: Compound was tested for their ability to inhibit spread of PI-resistant HIV-1 (strain Q-18C) viral infection in MT-4 human T-lymphoidcell; type: functional; details: read-out: CIC95; outline: as §1
[23] = Oral bioavailability in dog (dose 10 mg/kg); type: ADME, organism-based, Canis lupus familiaris; details: in vivo
[24] = Cmax was determine after peroral administration at 10 mpk in dog; type: ADME, organism-based, Canis lupus familiaris; design: dose 10 mpk, route oral; details: in vivo, po, 10 mg/kg
[25] = system: Canis familiaris; test: (§3) Area under curve was determine after peroral administration at 10 mpk in dog; type: ADME, organism-based, Canis lupus familiaris; details: in vivo, po, 10 mg/kg
[26] = Half life period was determine after peroral administration at 10 mpk in dog; type: ADME, organism-based, Canis lupus familiaris; details: in vivo, po, 10 mg/kg
[27] = system: Canis familiaris; test: (§4) Plasma clearance after peroral administration at 10 mpk in dog; type: ADME, organism-based, Canis lupus familiaris; details: in vivo, po, 10 mg/kg
[28] = as §3; type: ADME, organism-based, Canis lupus familiaris; details: in vivo, po, 10 mg/kg
[29] = as §4; type: ADME, organism-based, Canis lupus familiaris; details: plasma, po, 10 mg/kg, read-out: Clp
[30] = Oral bioavailability in dog (dose 5 mg/kg); type: ADME, organism-based, Canis lupus familiaris; details: in vivo
[31] = Cmax was determine after peroral administration at 5 mg/kg in dog; type: ADME, organism-based, Canis lupus familiaris; design: dose 5 mg/kg, route oral; details: in vivo, po
[32] = system: MT4; test: Compound was testedm for their ability to inhibit spread of PI-resistant HIV-1 (strain V-60C) viral infection in MT-4 human T-lymphoidcell; type: functional; details: read-out: CIC95; outline: as §1
[33] = Plasma clearance after peroral administration at 5 mg/kg in dog; type: ADME, organism-based, Canis lupus familiaris; design: dose 5 mg/kg, route oral; details: po, read-out: Clp
[34] = as §2; type: ADME, organism-based, Canis lupus familiaris; details: in vivo, po, 5 mg/kg

SMILES | CLint scaled [2] [mL/min/kg] | half-life [9] [min] | Clp [10] [mL/min/kg] | IC50 [11] [nM] | IC50 [12] [nM] | IC50 [13] [nM] | IC95 [14] [nM] | IC50 [15] [nM] | IC50 [16] [nM] | IC50 [17] [nM] | AUC [18] [µM·h] | IC95 [19] [nM] | IC50 [20] [nM] | IC95 [21] [nM] | IC95 [22] [nM] | bioavailability [23] [%] | half-life [26] [min] | bioavailability [30] [%] | Cmax [31] [µM] | other results
CC(C)(c1ccc(-c2ccncc2)o1)N1CCN(C[C@@H](O)C[C@@H](Cc2ccccc2)C(=O)N[C@H]2c3ccccc3OC[C@H]2O)[C@H](C(=O)NCC(F)(F)F)C1 | 19 | 70 | 22.5 | 410 | 360 | 10 | 12 | 0.3 | 0.1 | 0.05 | 11.3 | ≤ 8 | 1.2 |  |  |  |  |  |  | half-life [1]: 91 min; bioavailability [3]: 90%; Cmax [4]: 4.4 µM; bioavailability [5]: 100%; AUC [6]: 9.9 µM·h; Cmax [7]: 7.3 µM; CL/F [8]: 20.4 mL/min/kg
CC(C)(c1cc2cnccc2o1)N1CCN(C[C@@H](O)C[C@@H](Cc2ccccc2)C(=O)N[C@H]2c3ccccc3OC[C@H]2O)[C@H](C(=O)NCC(F)(F)F)C1 |  |  |  |  |  |  | 62 | 5.8 | 1.6 |  |  | ≤ 8 | 5.2 | 250 | 62 |  |  |  |  | 
O=C(N[C@H]1c2ccccc2OC[C@H]1O)[C@H](Cc1ccccc1)C[C@H](O)CN1CCN(Cc2ccc(-c3ccccn3)o2)C[C@H]1C(=O)NCC(F)(F)F | 655 |  |  | > 30000 | 29600 | 5200 | 15 | 0.5 | 0.4 |  |  | ≤ 8 | 0.7 | 31 | 15 | 4 | 50 |  |  | Cmax [24]: 0.9 µM; AUC [25]: 0.4 µM·h; Clp [27]: 33.5 mL/min/kg
CC(C)(C)NC(=O)[C@@H]1CN(Cc2cccnc2)CCN1C[C@@H](O)C[C@@H](Cc1ccccc1)C(=O)N[C@H]1c2ccccc2C[C@H]1O.O |  |  |  |  |  |  | > 1000 |  |  |  |  | 50 |  | > 1000 | > 1000 | 72 | 28 |  |  | AUC [28]: 12.5 µM·h; CL/F [29]: 16 mL/min/kg
O=C(N[C@H]1c2ccccc2OC[C@H]1O)[C@H](Cc1ccccc1)C[C@H](O)CN1CCN(Cc2ccc(-c3cccnc3)o2)C[C@H]1C(=O)NCC(F)(F)F | 233 | 41 | 25.2 | > 30000 | 6400 | 440 |  | 0.3 |  | 0.03 | 0.1 | ≤ 8 | 0.7 | 15 |  |  |  | 2 | 0.2 | IC95 [32]: 15 nM
O=C(N[C@H]1c2ccccc2OC[C@H]1O)[C@H](Cc1ccccc1)C[C@H](O)CN1CCN(Cc2ccc(-c3ccncc3)o2)C[C@H]1C(=O)NCC(F)(F)F | 133 | 60 |  | 5500 | 530 | 320 | 31 | 0.6 | 0.8 | 0.08 |  | ≤ 8 | 1.3 | 15 | 31 |  |  | 55 | 5.3 | CL/F [33]: 24.5 mL/min/kg; AUC [34]: 2.6 µM·h
